Experimental data taken from PMC5766413 (European journal of pharmacology, 2017).
Like-named read-outs stand apart in the source and are kept apart here.

What was measured:
[1] = tested on: NK1 receptor; conditions: monkeys; ref unpublished observations; cited from earlier work
[2] = tested on: NK1 receptor; conditions: minipigs; ref unpublished observations; cited from earlier work
[3] = tested on: NK1 receptor; conditions: dogs; ref unpublished observations; cited from earlier work
[4] = tested on: colorectum of anesthetized, acutely spinalized rats; test: Colorectal manometry with balloon catheter; type: in vivo, rat
How it was run: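 Urethane-anesthetized (1.2–1.4 g/kg SC) female rats, cord cut at T9–T10 ≥60 min before dosing, 37°C. Rectal balloon catheter was inflated in 0.1–0.2 ml saline steps to a steady 15–20 mmHg (0.3–0.7 ml total). Vehicle, then ascending SC doses in saline, 20–45 min apart. Pressure AUC over 0–5 min per dose; duration of raised activity noted; mean + S.D., ANOVA with Dunnett's test.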

[5] = tested on: human detrusor muscle strips; conditions: relative to KCL; ref Palea et al, 1996; cited from earlier work
[6] = tested on: anesthetized, acutely spinalized rats; test: Other pharmacodynamic observations; type: in vivo, rat
How it was run: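 In urethane-anesthetized female rats with T9–T10 cord transection ≥60 min before dosing, vehicle then ascending IV, SC or IM doses of test compound in 0.9% saline were given. Changes in skin color (ear and paw flushing), salivation and lacrimation were recorded when present; respiration was watched visually for obvious changes.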

[7] = tested on: blood pressure of guinea pigs; conditions: intra-arterial, ref Beattie et al, 1993; cited from earlier work
[8] = tested on: blood pressure of anesthetized, acutely spinalized rats; test: Blood pressure; type: in vivo, rat; conditions: up to 30 μg/kg IV and 300 μg/kg SC
How it was run: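 Female rats were anesthetized with urethane (1.2–1.4 g/kg SC) and kept at 37°C, with the spinal cord transected at T9–T10 at least 60 min before dosing. Test compound was given in 0.9% saline IV (200 μl plus 300 μl saline flush) or SC, vehicle first. Blood pressure was recorded continuously via the carotid artery, with heart rate derived off line from that signal. Values are change from the pre-dose baseline; one-way ANOVA.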

[9] = tested on: bladder of anesthetized, acutely spinalized rats; type: in vivo, rat
How it was run: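 Acutely spinalized (T9–T10, ≥60 min earlier), urethane-anesthetized female rats. Capacity was taken as the mean of three saline fills (0.04–0.1 ml/min, urethra open) until leak. Meatus then clamped, bladder held at 70% capacity; vehicle and ascending IV or SC doses ≥20 min apart. Contraction defined as ≥5 mmHg above baseline within 5 min; onset, time to peak, 30-min AUC and response duration; mean + S.D.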

[10] = tested on: NK2 over NK1 receptors; conditions: ref Rupniak et al, unpublished results; cited from earlier work

Compound | Effect on transient hypotension after IV injection of NKA and LMN-NKA [1] | Effect on transient hypotension after IV injection of NKA and LMN-NKA [2] | Effect on transient hypotension after IV injection of NKA and LMN-NKA [3] | Duration of action on colorectal pressure ([4]; SC 100 and 300 μg/kg) [min] | Increase in colorectal pressure ([4]; SC, highest doses tested were 100 and 300 μg/kg) | Maximal contraction of detrusor muscle strips [5] | Respiration (visual observation, words) ([6]; LMN-NKA up to 300 μg/kg SC or IM, NKA and GR 64349 at the doses tested) | Flushing ([6]; NKA at similar, GR 64349 at higher doses compared to LMN-NKA) | Blood pressure effect [7] | Blood pressure effect [8] | Duration of the bladder pressure response ([9]; 1 μg/kg IV, N=3, mean ± S.D.) [min] | Duration of the bladder pressure response ([9]; 300 μg/kg SC, N=4 for GR 64349, N=11 for LMN-NKA, mean ± S.D.) [min] | Onset of the increase in bladder pressure ([9]; 0.01–10 μg/kg IV and 1–300 μg/kg SC) [min] | Selectivity for NK2 over NK1 receptors [10] [fold]
COc1ccccc1CN[C@H]1CCCN[C@H]1c1ccccc1 [CP-99,994] | blocked | blocked | blocked |  |  |  |  |  |  |  |  |  |  | 
[Lys^3,Gly^8-R-gamma-lactam-Leu^9]-NKA(3–10) [GR 64349] |  |  |  | 20 to 25 | only at the highest doses tested | equivalent to maximal KCL-induced contractions | No obvious changes in respiration | transient flushing of the ears and paws | transient drop in blood pressure | No significant blood pressure changes | 1.5 ± 0.07 | 23.9 ± 12.22 | < 1 | > 250
spantide I | blocked | blocked | blocked |  |  |  |  |  |  |  |  |  |  | 
